The list is not random: actives were taken first. Their share in the collection is about 1.3%.
T cell HTS: T cell immune modulation candidate. 2C CD8+ T cell-vesicle binding, flow cytometry; hits give low values. response (vesicle binding), % at 7 µM. hit rate 0.068% among 330,000;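 active = response, share of CD8 T cells binding vesicles, and their 90th percentile fluorescence all below set limits, cut at about 80% in these data, passing the limit was not always enough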;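 also: values below 100% mean blocked vesicle binding to the CD8+ T cells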
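Incubation: binding step 1.5 h, 37 °C, antibody labelling 20 min, ice; system: murine 2C transgenic CD8+ T lymphocytes; technique: cytometric PE anti-B7-1 and Alexa647 anti-CD8 signals after 1% paraformaldehyde fixation; also added: QL9-charged Drosophila Ld/ICAM-1/B7-1 vesicles; control set: naked versus QL9-loaded vesicles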
EBV gp42 inh: blocks Epstein-Barr virus glycoprotein 42 binding; Q1HVG2; hit rate 0.42% among 220,000; inhibition, % (tested at 21.74 µM); Fluorescence polarization binding assay, mP read-out; in the data active = inhibition above about 50%
Target sequence (Q1HVG2 whole entry, looked up): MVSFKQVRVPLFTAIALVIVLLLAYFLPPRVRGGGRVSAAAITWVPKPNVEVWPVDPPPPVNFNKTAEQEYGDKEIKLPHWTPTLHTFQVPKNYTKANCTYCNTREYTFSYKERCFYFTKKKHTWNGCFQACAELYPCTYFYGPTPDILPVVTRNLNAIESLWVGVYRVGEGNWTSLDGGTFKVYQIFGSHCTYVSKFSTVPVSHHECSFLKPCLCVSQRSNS
MEX-5 binding: C. elegans MEX-5 TCR-2 RNA binding activity | Q9XUB2 | MEX-5/FITC-TCR2 RNA binding, fluorescence polarization; hits give low values | activity score (negative = inhibition of binding), % at 10 µM | hit rate 0.38% among 300,000 | AID 1832;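 active = inhibition past about -25% in most replicates, and total fluorescence under double the plate's negative control median, limit read from the data; inconclusive = replicates evenly split on the limit, or fluorescence at least double controls; inactive = too little inhibition in most replicates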;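 also: 0% = DMSO and -100% = 5 µM competing unlabeled TCR2 RNA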
Keap1-Nrf2 PPI: inhibitors of human Keap1-Nrf2 protein-protein interaction; hit rate 0.15% among 340,000; Q14145; inhibition, % at 9.4 µM; Keap1 Kelch-Nrf2 peptide fluorescence polarization, 1536-well; AID 504523; in the data active = inhibition above about 12%; inconclusive = no clear call, values can overlap the other calls; inactive = below about 7.3%;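 also: human Keap1 Kelch domain with fluorescein labeled Nrf2 9mer peptide probe; 0% = neutral control wells and 100% = peptide positive control; higher means more block of Keap1 binding to Nrf2 peptide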
GRK2 aptamer HTS: human GRK2 inhibition via aptamer displacement; P25098; bead flow cytometry, FAM-aptamer displacement from GRK2; inhibition of aptamer binding, % at 10 µM; hit rate 0.59% among 330,000; AID 488847;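 active = inhibition of aptamer binding above 40%, roughly 3 SD of noise, on plates passing a quality check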;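 also: median bead fluorescence of bound FAM aptamer so fluorescent compounds give negative values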
C-LANA FP: blocks KSHV LANA C-terminal domain binding to DNA; MBP-C-LANA/FAM-LBS DNA binding, fluorescence polarization; inhibition, % at 9 µM; hit rate 0.078% among 340,000;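 active = highest replicate inhibition at or above 60% at 9 µM, even if other replicates fall short; inactive = all replicates below 60% inhibition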;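 also: 0% = neutral control wells and 100% = 4 µM acridine orange control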
GRK2 inh confirm: confirmation of human GRK2 inhibitors displacing RNA aptamer; aptamer displacement, % at 10 µM; bead-bound GRK2, FAM-aptamer displacement, flow cytometry; hit rate 4% among 2,000; shares compounds with GRK2 aptamer HTS;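 active = aptamer displacement above 40%, near three times the noise of non-fluorescent compounds, on plates passing quality checks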;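 also: negative values mostly reflect intrinsic compound fluorescence rather than true enhancement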
Aptamer quench: fluorescent aptamer quenching in GRK2 counter-screen dose response. shares compounds with GRK2 aptamer HTS. Fluorescent RNA aptamer beads, flow cytometry; hits give high values. fluorescence change (kMESF span), kMESF (test concentration not listed). 110 tested, under 10 active;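 active = compounds whose bead fluorescence drops by more than 37 kMESF across the dose range, marking them as dye quenchers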
FAM quench CP1: counter-screen for GRK2 aptamer inhibitors: fluorescent aptamer quenchers; fluorescence response (% of DMSO), % at 10 µM; Carboxyfluorescein RNA aptamer on beads, flow cytometry quenching; hits give low values; AID 504580; 2,000 tested, under 10 active; shares compounds with GRK2 aptamer HTS;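 active = compounds that quench the bead-bound fluorescent RNA probe, cutting fluorescence to under half of the solvent control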;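 also: counterscreen run without GRK2 so only probe quenching by compound is measured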
* hit, by the source's call; i = inactive; ? = inconclusive; nt = no result given.

SMILES | T cell HTS | EBV gp42 inh | MEX-5 binding | Keap1-Nrf2 PPI | GRK2 aptamer HTS | C-LANA FP | others
CC(C)(C)c1cc([N+](=O)[O-])cc(C(C)(C)C)c1O | 209 | -32 | 1 | nt | 0 | nt
Oc1cc2c(cc1O)[C@H]1c3ccccc3CN[C@@H]1CC2 | 223 | -4 | -57* | nt | 0 | nt
CCOc1ccc(-n2c(O)c(C=Nc3ccc(NC(C)=O)cc3)c(=O)[nH]c2=O)cc1 | 293 | -27 | -2 | -5 | 0 | 0
O=C(Nc1ccccc1)Oc1ccccc1 | 193 | -2 | -1 | -5 | 3 | 1
COc1ccccc1C1CC2CCC(C1OC(C)=O)N2Cc1ccccc1 (stereo not given) | 139 | nt | -4 | -1 | 0 | 7
CCCCn1c(O)c(C(C)=NCc2ccc3c(c2)OCO3)c(=O)[nH]c1=O | 193 | -11 | -1 | 7 | 0 | 5
C=CCn1c(O)c(/C=C/C=Nc2ccccc2)c(=O)[nH]c1=O | 141 | -218 | -26* | 3 | 0 | 2
O=c1[nH]c(=O)n(C2CCCCC2)c(O)c1C=Nc1ccc(N2CCOCC2)cc1 | 197 | -1 | 0 | -2 | 0 | 198*
NC(=O)C1CCN(/C=C2\C(=O)NC(=O)N(Cc3ccco3)C2=O)CC1 | 253 | -12 | 4 | -2 | 47* | 5 | GRK2 inh confirm=20;FAM quench CP1=99
COC(=O)c1ccc(NC(=O)NC(=O)Oc2ccccc2)cc1 | 363 | nt | nt | -2 | 81* | -1 | GRK2 inh confirm=-1;FAM quench CP1=98
CC1CN(c2cc([N+](=O)[O-])ccc2Cl)CC(C)N1 (stereo not given) | 220 | 4 | 1 | -3 | 0 | 0
CCOC(=O)[C@@]1(C#N)C(c2ccc(Cl)c(Cl)c2)[C@H](C(N)=O)N2C=C(C(C)=O)C=C[C@H]21 (stereo not given in full) | 111 | 102* | -56* | -1 | 0 | 2
CCN1/C(=C\C=C\C2=[N+](CC)c3ccccc3C2(C)C)C(C)(C)c2ccccc21 | i | 7 | ? | -372 | 70* | -43 | GRK2 inh confirm=24;FAM quench CP1=100
CCOC(=O)[C@@]1(C#N)[C@@H]2C=CC(C(N)=O)=CN2[C@@H](C(N)=O)[C@@H]1c1cccc(Cl)c1 | 547 | 6 | -10 | 1 | 2 | 3
CCN(c1ccc(C(O)(C(=O)OC)C(F)(F)F)cc1)S(=O)(=O)c1ccccc1 (stereo not given) | 230 | -17 | 1 | -7 | 0 | 2
Cc1c(C)c2ccc(OCC(=O)N3CCN(Cc4ccccc4)CC3)cc2oc1=O | 320 | nt | nt | -5 | 0 | -1
COC(=O)N1CCN(C(=O)Cc2ccc(Cl)c(Cl)c2)C(CN2CCCC2)C1 (stereo not given) | 646 | -9 | 1 | nt | 0 | nt
O=C1NC(=O)N(c2ccc3c(c2)OCO3)C(=O)/C1=C\c1ccc(-c2ccccc2C(=O)O)o1 | 202 | -103 | 2 | -4 | 60* | 5 | GRK2 inh confirm=47*;Aptamer quench=4.3;FAM quench CP1=96
CCN1C[C@@]2(COC)C3[C@@H](OC)[C@H]4[C@@H]1[C@@]3(C1C[C@H]3[C@H](OC(C)=O)C1[C@]4(OC(C)=O)C[C@H]3OC)[C@@H](OC)C[C@H]2OC(C)=O (stereo not given in full) | 218 | nt | 2 | nt | 2 | nt
CC[n+]1c(/C=C/C=C/c2ccc(N(C)C)cc2)sc2ccccc21 | 334 | -9 | -28* | -9 | 22 | -3
CCC(=Nc1ccc2c(c1)CCC2)c1c(O)n(C2CCCCC2)c(=O)[nH]c1=O | 163 | -17 | -1 | -4 | 100* | 1 | GRK2 inh confirm=1;FAM quench CP1=108
Cc1nn(Cc2ccc(Cl)cc2Cl)c(Cl)c1C(=O)Nc1ccc(OC(F)F)cc1 | 277 | -14 | -2 | -2 | 0 | 1
O=C1NC(=O)N(c2ccc3c(c2)OCO3)C(=O)/C1=C/c1ccc(N2CCCCC2)o1 | 847 | -296 | 12 | -95 | 0 | -38

Bioassay records as filed in PubChem BioAssay.
